# Measurements gathered from unrelated publications.
# pKi: −log10 of the molar value.
# CASP3: Caspase-3 (CASP3, Homo sapiens, UniProt P42574)
# DRD3: D(3) dopamine receptor (DRD3, Homo sapiens, UniProt P35462)
# SLC6A3: Sodium-dependent dopamine transporter (SLC6A3, Homo sapiens, UniProt Q01959)
Compound,target,effect on,action,method,notes,pKi
O=c1cc(-c2ccc(O)c(O)c2)oc2cc(O)cc(O)c12,CASP3,enzyme activity,inhibitor,fluorescence,,3.74
c1ccc(CCC2=NCCN2CCc2ccccc2)cc1,DRD3,ligand displacement,,radioligand,,< 5.00
O=c1c(O)c(-c2ccc(O)cc2)oc2cc(O)cc(O)c12,CASP3,enzyme activity,inhibitor,fluorescence,,3.71
CC1Cc2ccccc2N1C(=O)CCCN(C)[C@@H]1Cc2cccc3[nH]c(=O)n(c23)C1 (stereo partly shown),DRD3,ligand displacement,,radioligand,cell membranes,5.48
O=C1c2ccccc2CCCN1CCCCN1CCN(c2ccccn2)CC1,DRD3,ligand displacement,,radioligand,,8.52
CSC[C@H](NC(=O)C1=NO[C@@H]2OCC[C@H]12)C(=O)N[C@@H](CC(C)C)[C@@H](O)C[C@@H](C)C(=O)N[C@H](C(=O)NCC(C)C)C(C)C,"Beta-secretase 2 (BACE2, Homo sapiens, UniProt Q9Y5Z0)",enzyme activity,inhibitor,,,7.34
O=C1CSC(=S)N1NC(=S)SSC(=S)NN1C(=O)CSC1=S,"Tyrosine-protein phosphatase non-receptor type 22 (PTPN22, Homo sapiens, UniProt Q9Y2R2)",enzyme activity,inhibitor,fluorescence,,5.96
CC(C)(COP(=O)(O)OP(=O)(O)OC[C@H]1O[C@@H](n2cnc3c(N)ncnc32)[C@H](O)[C@@H]1OP(=O)(O)O)[C@@H](O)C(=O)NCCC(=O)NCCS,"Histone acetyltransferase type B catalytic subunit (Homo sapiens, UniProt O14929)",enzyme activity,inhibitor,radiometric,,4.38
O=C(/C=C(/Nc1ccccc1)C(=O)c1ccccc1)c1ccccc1,"DNA repair nuclease/redox regulator APEX1 (APEX1, Homo sapiens, UniProt P27695)",enzyme activity,inhibitor,,,4.43
CC1Cc2ccccc2N1C(=O)NCCCCN(C)[C@@H]1Cc2cccc3[nH]c(=O)n(c23)C1 (mixture of isomers),DRD3,ligand displacement,,radioligand,cell membranes,6.86
NS(=O)(=O)c1ccc(-n2nccc2-c2ccc(N3CCOCC3)cc2)cc1,"Carbonic anhydrase 12 (CA12, Homo sapiens, UniProt O43570)",enzyme activity,inhibitor,stopped-flow,,6.46
CCc1nc2cc(OCCCCN3CCC(c4cccc(Cl)c4Cl)CC3)ccc2s1,SLC6A3,ligand displacement,,radioligand,,5.40
CCN(CC)c1ccc(C2Nc3ccc(C(=O)c4ccccc4)cc3NC3=C2C(=O)CC(C)(C)C3)cc1 (stereo not shown),SLC6A3,cell-free assay,,radioligand,,< 5.00
CN(CC[C@@H]1C[C@H]1CNC(=O)c1cc2ccccc2[nH]1)[C@@H]1Cc2cccc3[nH]c(=O)n(c23)C1,DRD3,ligand displacement,,radioligand,cell membranes,6.40
COc1cccc(CCC2=NCCN2CCc2ccccc2)c1,DRD3,ligand displacement,,radioligand,,< 5.00
O=C(O[C@@H]1Cc2c(O)cc(O[C@H]3O[C@H](CO)[C@@H](O)[C@H](O)[C@H]3O)cc2O[C@@H]1c1cc(O)c(O)c(O)c1)c1cc(O)c(O)c(O)c1,"Maltase-glucoamylase (Homo sapiens, UniProt O43451)",enzyme activity,inhibitor,,,5.10
CC(C)c1nc2cc(OCCCCN3CCN(c4cccc5c4OCCO5)CC3)ccc2s1,SLC6A3,ligand displacement,,radioligand,,5.60
CC1Cc2ccccc2N1C(=O)c1nc2ccccc2s1 (stereo not shown),DRD3,ligand displacement,,radioligand,cell membranes,4.84
CC/C(=C(/c1ccc(O)cc1)c1ccc(OCCN)cc1)c1ccc(O)cc1,"Aromatase (CYP19A1, Homo sapiens, UniProt P11511)",enzyme activity,inhibitor,fluorescence,,7.70
